Data as given in paper PMC12120116 (Scientific Reports, 2025).
pIC50: −log10 of the molar value. Several values for one entry are separate records, joined by “and”; a condition that tells them apart may be missing. Identical values can stand only once. Entries after “also recorded” stand apart in the source; their conditions may differ.

Key:
A. franciscana larvae [1] = assay: ChemRICH chemical similarity enrichment analysis of deregulated metabolites; format: in vivo, Artemia franciscana
Acute toxicity assay = format: in vivo, Artemia franciscana; details: Artemia franciscana, in vivo, pH 8.5
[2] = system: Artemia franciscana larvae; assay: Acute toxicity assay; format: in vivo; details: for Mortality %: corrected, mean ± SEM; for LC1 (20% of the LC10): 20% of the LC10 at 24 h, sublethal concentration used for metabolomics; for LC10 (lethal concentration 10%): probit regression
MCF-7 cell line = details: cited from earlier work
[3] = rodent models; cited from earlier work
A. franciscana larvae [4] = assay: Pathway enrichment analysis; format: in vivo, Artemia franciscana; details: sublethal concentrations (LC10 at 48 h)
rodent models = details: cited from earlier work
[5] = system: Artemia franciscana larvae; assay: Teratogenic effect; format: in vivo; details: for Body length: mean ± SEM
Method in brief: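 Larvae came from cysts hatched 24 h in aerated ASW (pH ≅ 8.5, 28 °C). Thirty larvae were incubated in 1 mL of test-compound dilution (from DMSO stock, 0.17% DMSO, sonicated) at 25–26.5 °C for 24 h and 48 h. Ten larvae per tube had eye-to-tail length measured from images. A linear mixed-effects model (experiment as random effect) compared each treatment with time-matched ASW + 0.17% DMSO vehicle, with Dunnett adjustment.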

A. franciscana larvae [6] = assay: Untargeted LC-MS/MS metabolomics of larvae at sublethal concentrations; format: in vivo, Artemia franciscana
A. salina = details: 2500 mg/L (15 mM); ref 10 (Lestari et al. 2017); cited from earlier work
[7] = LC1 and LC10, 24 and 48 h, vs vehicle control

Compound: CCCC(CCC)C(=O)Nc1ccccc1O [HO-AAVPA, N-(2-hydroxyphenyl)-2-propylpentanamide]
- Triacylglycerides cluster, abundance of metabolites (A. franciscana larvae [1]; LC1, 24 h): decreased
- Triacylglycerides cluster, abundance of metabolites (A. franciscana larvae [1]; LC10, 24 h): increased
- Glycerophosphocholines and glycerophosphoethanolamines clusters (A. franciscana larvae [1]; both concentrations, 48 h): mixed changes
- Malonyl carnitine (A. franciscana larvae [1]; fatty acid esters, LC1 and LC10, 24 and 48 h): most sustained alterations
- LC50 at 24 h (Acute toxicity assay): 450 µM and 106 µg/mL
- LC50 at 48 h (Acute toxicity assay): 320 µM and 75.8 µg/mL
- Mortality % ([2]; 0.18 mM (42.36 mg/L), 24 h): 1.03 ± 1.15%
- Mortality % ([2]; 0.18 mM (42.36 mg/L), 48 h): 16.96 ± 6.69%
- Mortality % ([2]; 0.32 mM (75.31 mg/L), 24 h): 10.41 ± 5.92%
- Mortality % ([2]; 0.32 mM (75.31 mg/L), 48 h): 30.34 ± 15.25%
- Mortality % ([2]; 0.56 mM (131.78 mg/L), 24 h): 60.16 ± 18.53 %
- Mortality % ([2]; 0.56 mM (131.78 mg/L), 48 h): 77.3 ± 13.49 %
- Mortality % ([2]; 1.00 mM (235.33 mg/L), 24 h): 97.81 ± 1.1 %
- Mortality % ([2]; 1.00 mM (235.33 mg/L), 48 h): 100 ± 0 %
- LC1 (20% of the LC10) [2]: 0.04 mM
- LC10 (lethal concentration 10%) ([2]; 48 h): 0.13 mM and 29.49 mg/L
- Toxicity compared to VPA ([2]; acute toxicity, 24 and 48 h): high toxicity; also recorded: higher toxic effects
- pIC50 (MCF-7 cell line): 3.32
- Bioavailability compared to VPA [3]: higher bioavailability
- Major deregulated / most impacted metabolic pathways (A. franciscana larvae [4]): sphingolipid and glycerophospholipid metabolism; also recorded: glycerophospholipid and sphingolipid metabolism
- Toxicity compared to VPA (rodent models): lower toxicity
- Body length ([5]; 0.10 mM (23.53 mg/L), 24 h): 0.79 ± 0.011
- Body length ([5]; 0.10 mM (23.53 mg/L), 48 h): 0.82 ± 0.014
- Body length ([5]; 0.18 mM (42.36 mg/L), 24 h): 0.77 ± 0.007
- Body length ([5]; 0.18 mM (42.36 mg/L), 48 h): 0.78 ± 0.015
- Body length ([5]; 0.32 mM (75.31 mg/L), 24 h): 0.76 ± 0.01
- Body length ([5]; 0.32 mM (75.31 mg/L), 48 h): 0.83 ± 0.011
- Body length ([5]; 0.56 mM (131.78 mg/L), 24 h): 0.7 ± 0.014
- Body length ([5]; 0.56 mM (131.78 mg/L), 48 h): 0.69 ± 0.022
- Body length ([5]; 1.00 mM (235.33 mg/L), 24 h): 0.66 ± 0.018
- Body length ([5]; 1.00 mM (235.33 mg/L), 48 h): 0.58 ± 0.018
- Teratogenicity compared to VPA ([5]; larvae length as morphological indicator): lower teratogenicity; also recorded: lower teratogenic
- Abundance of L-glutamine, L-asparagine, dihydrothymine and dihydrouracil (A. franciscana larvae [6]; [7]): did not produce any significant impact
- Abundance of L-serine and isobutyryl-L-carnitine (A. franciscana larvae [6]; [7]): did not produce any significant impact
- Oxysterols (3beta,7alpha-dihydroxy-5-cholestenoate, 3b-hydroxy-5-cholenoic acid, 7-ketodeoxycholic acid, 4alpha-carboxy-5alpha-cholesta-8-en-3beta-ol) (A. franciscana larvae [6]; LC10): increased
- Abundance of some triacylglycerides (TG) (A. franciscana larvae [6]; both concentrations, only at 24 h): downregulated
- Abundance of 7E,9E,11-Dodecatrienyl acetate (A. franciscana larvae [6]; most notable change, vs vehicle control): downregulation
- Abundance of mintsulfide, 3beta,7alpha-Dihydroxy-5-cholestenoate and 4alpha-Carboxy-5alpha-cholesta-8-en-3beta-ol (A. franciscana larvae [6]; vs vehicle control): raised the abundance

Compound: CCCC(CCC)C(=O)O [VPA, valproic acid]
- Ceramide and glycerophosphoinositol clusters, abundance of metabolites (A. franciscana larvae [1]; LC10, sustained up to 48 h): downregulates
- Lipid abundance (glycerophospholipid subclasses, linoleic acid and derivatives) (A. franciscana larvae [1]; especially LC1, 48 h): increases
- C2-C6 acylcarnitines (fatty acid esters cluster) (A. franciscana larvae [1]; lowest concentration (LC1)): positively impacts
- Abundance of amino acids and their derivatives (A. franciscana larvae [1]; most metabolites of the cluster): upward trend
- LC50 (Acute toxicity assay): > 1000 µg/mL
- LC50 at 24 h (Acute toxicity assay): 41.1 mM
- LC50 at 48 h (Acute toxicity assay): 18.7 mM
- Mortality % ([2]; 3 mM (499 mg/L), 24 h): 1.19 ± 3.15%
- Mortality % ([2]; 3 mM (499 mg/L), 48 h): 7.06 ± 3.61%
- Mortality % ([2]; 5.4 mM (897 mg/L), 24 h): 1.83 ± 3.66%
- Mortality % ([2]; 5.4 mM (897 mg/L), 48 h): 4.98 ± 4.86%
- Mortality % ([2]; 9.6 mM (1595 mg/L), 24 h): 10.08 ± 8.85%
- Mortality % ([2]; 9.6 mM (1595 mg/L), 48 h): 26.43 ± 8.52%
- Mortality % ([2]; 16.8 mM (2792 mg/L), 24 h): 11.11 ± 11.85%
- Mortality % ([2]; 16.8 mM (2792 mg/L), 48 h): 29.41 ± 11.96%
- Mortality % ([2]; 30 mM (4986 mg/L), 24 h): 35.05 ± 12.82%
- Mortality % ([2]; 30 mM (4986 mg/L), 48 h): 62.42 ± 14.69 %
- Mortality % ([2]; 54 mM (8974 mg/L), 24 h): 37.32 ± 15.84 %
- Mortality % ([2]; 54 mM (8974 mg/L), 48 h): 82.22 ± 9.04 %
- Mortality % ([2]; 96 mM (15,954 mg/L), 24 h): 70.18 ± 14.77 %
- Mortality % ([2]; 96 mM (15,954 mg/L), 48 h): 96.35 ± 2.13 %
- Mortality % ([2]; 168 mM (27,920 mg/L), 24 h): 98.85 ± 1.15 %
- Mortality % ([2]; 168 mM (27,920 mg/L), 48 h): 100 ± 0 %
- LC1 (20% of the LC10) [2]: 1.79 mM
- Concentration at which 100% lethality was achieved ([2]; 48 h): above 96 mM
- LC10 (lethal concentration 10%) ([2]; 48 h): 4.71 mM and 783.1 mg/L
- Lethality (A. salina): 100%
- Major deregulated / most impacted metabolic pathways (A. franciscana larvae [4]): alanine, aspartate, and glutamate metabolism
- Body length ([5]; 3 mM (499 mg/L), 24 h): 0.78 ± 0.008
- Body length ([5]; 3 mM (499 mg/L), 48 h): 0.8 ± 0.01
- Body length ([5]; 5.4 mM (897 mg/L), 24 h): 0.74 ± 0.012
- Body length ([5]; 5.4 mM (897 mg/L), 48 h): 0.77 ± 0.012
- Body length ([5]; 9.6 mM (1595 mg/L), 24 h): 0.69 ± 0.011
- Body length ([5]; 9.6 mM (1595 mg/L), 48 h): 0.68 ± 0.021
- Body length ([5]; 16.8 mM (2792 mg/L), 24 h): 0.67 ± 0.009
- Body length ([5]; 16.8 mM (2792 mg/L), 48 h): 0.66 ± 0.017
- Body length ([5]; 30 mM (4986 mg/L), 24 h): 0.67 ± 0.008
- Body length ([5]; 30 mM (4986 mg/L), 48 h): 0.64 ± 0.013
- Body length ([5]; 54 mM (8974 mg/L), 24 h): 0.61 ± 0.015
- Body length ([5]; 54 mM (8974 mg/L), 48 h): 0.57 ± 0.017
- Body length ([5]; 96 mM (15,954 mg/L), 24 h): 0.56 ± 0.011
- Body length ([5]; 96 mM (15,954 mg/L), 48 h): 0.54 ± 0.01
- Body length ([5]; 168 mM (27,920 mg/L), 24 h): 0.52 ± 0.014
- Body length ([5]; 168 mM (27,920 mg/L), 48 h): 0.5 ± 0.011
